# Screening data: PubChem, several laboratories
# Many of the other results were omitted from the sample, so hits are more common in it than they were.
# Lmaj promast – reduces viability of Leishmania major promastigotes. resazurin fluorescence viability. inhibition, % at 10 µM. hit rate 9% among 200,000; in the data active means inhibition above about 50%;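 further: promastigotes grown with compound for 44 hours at 28 °C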
# T cruzi repl – T. cruzi replication inhibition; T. cruzi beta-gal in NIH3T3, luminescence, 90 h; inhibition, % (concentration not given with the values); hit rate 1.4% among 300,000; AID 1885;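 active means mean inhibition across valid replicates above about 55%, limit read from the data; inconclusive means mean below that limit but half or more replicates reach it; inactive means mean below it, under half of replicates reach it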;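 further: signal also drops with host cell toxicity which is not excluded here; 0% = plate median of DMSO wells and 100% = zero luminescence signal; higher percent means less beta-gal luminescence so fewer parasites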
#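 assay system = mouse NIH/3T3 fibroblasts infected with β-gal-expressing T. cruzi Tulahuen C4 | input = 5,000 NIH/3T3 host cells per well | buffer or medium = DMEM plus 2% FBS | timing = 3 h host attachment, then at least 90 h co-culture | measured by = GalScreen luminescence, 60 min | evaluation = luminescence reflecting intracellular parasite burden, expressed as percent inhibition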
# Redox H2O2 prof – compounds producing H2O2 with reducing agent – biochemical, NIH compound library profiling, artefact control for MLSCN library redox annotation, primary screen | DTT-dependent redox cycling H2O2, phenol red/HRP absorbance; 100% = 100 µM peroxide control, 0% = buffer | activation, % at 10 µM | hit rate 0.03% among 200,000 | AID 878;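 active means activation of at least 50% relative to the plate's high and low controls in the primary single-dose screen; inactive means activation below 50%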;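 further: compound incubated with DTT at 0.8 mM final as the reducing agent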
# Lipid droplet – hepatic lipid droplet formation modulation | inhibition, % at 6.5 µM | hit rate 0.4% among 240,000 | AML12 mouse hepatocytes, oleate lipid droplets, BODIPY imaging;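 active means lipid droplet intensity inhibited by at least 50%, with more than 500 cells counted; inconclusive means wells with under 300 cells, treated as cytotoxic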
#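 material = mouse AML12 hepatocyte cell line, fixed after treatment | also added = 100 µM oleic acid challenge | doses = compound at 6.5 µM only | schedule = overnight exposure | technique = Image-based BODIPY and DAPI two-channel analysis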
# MPTP inh – permeability transition pore inhibition. AID 602449. isolated mouse mitochondria, Ca2+ swelling absorbance, 30 min. inhibition, % at 10 µM. hit rate 1.4% among 360,000;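 active means inhibition of 50% or more, scaled per plate between neutral and stimulator controls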;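 further: 0% = DMSO wells given calcium and 100% = 1 mM EGTA wells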
# Active calls of the source: *; ? = inconclusive; . = not tested or not shown.
SMILES,Lmaj promast,T cruzi repl,Redox H2O2 prof,Lipid droplet,MPTP inh
Nn1cnnc1N/N=C/c1ccc(F)cc1,.,5.9,.,-2.2,-0.8
O=C(N/N=C/c1ccc(-c2ccccc2[N+](=O)[O-])o1)c1cccnc1,95.0*,11.7,1.9,-12.1,1.6
CC(C)OC(=O)c1ccc2ccc(-c3ccccc3)nc2c1,.,.,.,.,1.2
Cc1cc(-c2csc(NC(=O)c3ccc(C#N)cc3)n2)c(C)n1Cc1ccco1,51.5*,-7.5,-0.6,-17.3,-0.4
c1ccc2[nH]c(NN=C3CCCCCC3)nc2c1,74.7*,-5.8,0.3,17.2,0.8
Cc1cccc(C)c1OC(=O)C(c1ccccc1)c1ccccc1,88.5*,3.4,-0.3,-1.8,0.8
CCOC(=O)N1CCC(N2CCN(c3cc(C)ccc3C)CC2)CC1,94.8*,5.4,0.2,.,-0.7
O=C(NCCC1=CCCCC1)C(=O)NCC(c1ccco1)N1CCN(c2ccccc2)CC1 (stereo unspecified),88.5*,-22.5,0.2,-7.9,31.4
c1ccc(SCCN2CCc3ccccc3C2)cc1,-0.3,-6.0,0.1,7.2,-0.6
Clc1ccc(OCCCCN2CCc3ccccc3C2)cc1,85.3*,10.6,0.4,-4.0,-2.1
COc1ccc(S(=O)(=O)Nc2ccc(OCC(=O)O)cc2)c2ccccc12,.,-10.9,.,9.3,-0.5
COc1ccc(OC)c(CCNC(=O)CCc2cn(C)c3ccccc23)c1,.,-15.9,.,-14.2,-0.5
O=C(Nc1cc([N+](=O)[O-])ccc1Cl)c1ccc2c(c1)OCO2,-3.4,1.6,-0.8,-20.0,0.8
CCOC(=O)c1c(NC(=O)c2ccccc2)sc2c(O)c(CN(CC)CC)ccc12,100.3*,-2.9,-0.2,.,2.2
COc1ccc(S(=O)(=O)N(C(=O)c2ccco2)c2cc3sc(=O)oc3c3ccccc23)cc1,98.9*,-10.0,-0.1,1.3,1.2
Cc1ccc(S(=O)(=O)N2[C@H](CC(=O)c3cccs3)OC[C@@H]2C)cc1,.,.,.,.,-0.1
COc1ccc(CN2CCCCC2c2cccnc2)c(OC)c1C (stereo unspecified),70.4*,24.4,-1.0,.,-1.0
Cc1cccc(OCCC(=O)NCC(=O)Nc2cccc(C)c2C)c1,60.9*,-1.1,0.5,-17.6,0.5
CC(=O)c1ccc(N2CCN(C(=O)c3cc(-c4cccnc4)nc4ccc(Br)cc34)CC2)cc1,5.9,59.5*,0.1,27.5,1.0
O=C(COc1ccccc1F)Nc1ccc2c(c1)CCC2,.,.,.,.,0.8
C=CCC1NS(=O)(=O)O[C@H](CCCC)[C@@H]1O (stereo partly specified),.,-7.2,.,-0.7,-0.1
Cc1ccc(C)c(S(=O)(=O)/N=C2\C=C(NS(=O)(=O)c3ccccc3)C(=O)c3ccccc32)c1,.,-9.0,.,0.7,14.6
CSCC[C@H](NC(=O)OC(C)(C)C)C(=O)N1CCC(C(=O)N[C@@H](C)C(=O)NC(C)c2ccccc2)CC1 (stereo partly specified),.,-4.0,.,-6.5,0.6
O=c1c2ccccc2nc(COc2ccccc2)n1/N=C/c1cc([N+](=O)[O-])ccc1O,34.6,35.0,0.7,-16.0,49.4
CCCCC(O)(CCN1CCOCC1)c1ccc(Cl)cc1 (stereo unspecified),76.3*,-13.1,0.2,9.1,14.8
SMILES,Lmaj promast,T cruzi repl,Redox H2O2 prof,Lipid droplet,MPTP inh
Cc1cccc(OCc2n(CC(=O)OC3CC(C)CCC3C(C)C)c3ccccc3[n+]2C)c1 (stereo unspecified),100.5*,64.5*,-0.6,11.5,8.6
Cc1cccc(NC(=S)N2CCCCCC2)c1,36.8,-8.7,0.2,3.6,-2.7
Brc1ccc(CSc2nnc3ccccn23)cc1,-6.3,-3.0,-0.3,17.1,-0.4
CCOC(=O)CC(NS(=O)(=O)Cc1ccccc1)c1ccc(C)cc1 (stereo unspecified),58.7*,-1.4,0.3,-4.0,1.5
Cc1onc(-c2ccc(Cl)cc2Cl)c1-c1csc(COc2ccccc2)n1,.,.,.,-25.2,0.0
CN(CC(=O)Nc1ccc(F)c(F)c1F)C(=O)C1CCCC1,.,.,.,.,-0.8
CN1C(=S)N(c2cccnc2)C(=O)/C1=C\c1ccc(C(C)(C)C)cc1,96.3*,12.8,0.0,-19.0,-2.2
CCOC(=O)C1CCCN(CCC(=O)Nc2ccc(C)c(C)c2)C1 (stereo unspecified),30.5,14.1,-1.3,1.8,-1.4
COc1ccc(NC(=O)COC(=O)Cc2cccs2)cc1Cl,.,.,.,.,-0.5
COc1cc(OC)cc(C(=O)N[C@H](C(=O)OCC(=O)N2CCc3ccccc32)C(C)C)c1,6.4,5.3,-2.4,-6.5,-0.6
c1ccc(SCCOCCN2CCOCC2)cc1,.,11.6,.,-2.2,-0.4
